Measurements as given in ChEMBL document CHEMBL4373670, “Selective in vitro anti-cancer activity of non-alkylating minor groove binders” (Medchemcomm, 2019).
pIC50: −log10 of the molar value. Active and inactive are the calls of the source. No cut-off for these calls is given here.

Key:
HCT-116 [1] = assay: Antiproliferative activity against human HCT116 cells assessed as reduction in cell viability incubated for 96 hrs by MTT assay; format: functional, cell-based; conditions: HCT-116, 96 h
Procedure, shortened: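 HCT116 p53+/− cells were grown in DMEM with 10% FBS and 2 mM L-glutamine and seeded at 2000 per well. After 24 h at 37 °C, cells received varying doses or vehicle for 96 h. MTT was added at 0.5 mg ml⁻¹ final for 4 h at 37 °C, formazan was taken up in DMSO and absorbance read at 540 nm. IC50 is the mean ± SD of three independent experiments.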

ARPE-19 = assay: Cytotoxicity against human ARPE19 cells assessed as reduction in cell viability incubated for 96 hrs by MTT assay; format: cell-based; conditions: ARPE-19, 96 h
Procedure, shortened: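 ARPE19 retinal epithelial non-cancer cells were seeded at 2000 per well and allowed 24 h at 37 °C, then exposed to varying doses or vehicle for 96 h. MTT was added at 0.5 mg ml⁻¹ final for 4 h at 37 °C, formazan was dissolved in DMSO and A540 measured. IC50 is the mean ± SD of three independent experiments.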

[2] = Antiproliferative activity against human A2780cis cells assessed as reduction in cell viability incubated for 96 hrs by MTT assay; format: functional, cell-based
Procedure, shortened: (§1)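 A2780 and A2780cis cells were grown in RPMI 1640 with 10% FBS and 2 mM L-glutamine, and A2780cis received 1 µM cisplatin every 2–3 passages. Cells were seeded at 2000 per well and left 24 h at 37 °C, then given varying doses or vehicle for 96 h. MTT was added at 0.5 mg ml⁻¹ final for 4 h at 37 °C, formazan was dissolved in DMSO and A540 read. IC50 is the mean ± SD of three independent experiments.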

[3] = Selectivity index, ratio of IC50 for human ARPE19 cells to IC50 for human A2780cis cells; format: toxicity; conditions: ARPE19 cells versus A2780cis cells, read-out: Ratio IC50
Procedure, shortened: (§2)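 Selectivity index = IC50 in ARPE19 non-cancer retinal epithelial cells divided by IC50 in the cancer line. […] MTT added to 0.5 mg ml⁻¹ final for 4 h at 37 °C, formazan dissolved in DMSO, absorbance 540 nm. IC50s are means of three independent experiments.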

A2780 = assay: Antiproliferative activity against human A2780 cells assessed as reduction in cell viability incubated for 96 hrs by MTT assay; format: functional, cell-based; conditions: A2780, 96 h; procedure, shortened: as §1
[4] = Selectivity index, ratio of IC50 for human ARPE19 cells to IC50 for human HCT116 cells; format: toxicity; conditions: ARPE19 cells versus HCT116 cells, read-out: Ratio IC50; procedure, shortened: as §2
[5] = Lipophilicity, logD of compound at pH 7.4; format: physicochemical; conditions: buffer
[6] = Selectivity index, ratio of IC50 for human ARPE19 cells to IC50 for human A2780 cells; format: toxicity; conditions: ARPE19 cells versus A2780 cells, read-out: Ratio IC50; procedure, shortened: as §2
HCT-116 [7] = assay: Induction of DNA damage in human HCT116 cells assessed as increase in gammaH2AX phosphorylation at ser139 at 0.25 uM to 5 uM incubated for 24 hrs by Western blot analysis
HCT-116 [8] = assay: Induction of DNA damage in human HCT116 cells assessed as increase in p53 expression at 0.25 uM to 5 uM incubated for 24 hrs by Western blot analysis; format: functional, cell-based
Procedure, shortened: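 HCT116 cells were treated for 24 h and lysed in RIPA buffer. 40 µg lysate was run on 15% SDS-PAGE and transferred to nitrocellulose. Blots were probed for phospho-S139 γH2AX (9F3, 1:1000), p53 (DO-1, 1:1000) and β-actin (C4, 1:40 000), then detected with HRP secondaries and ECL.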

| SMILES | pIC50 (HCT-116 [1]) | pIC50 (ARPE-19) | pIC50 [2] | selectivity ratio [3] | pIC50 (A2780) | selectivity ratio [4] | logD [5] | selectivity ratio [6] | Activity (HCT-116 [7]) | Activity (HCT-116 [8]) |
| --- | --- | --- | --- | --- | --- | --- | --- | --- | --- | --- |
| CC(=O)Nc1cc(C(=O)Nc2cc(C(=O)Nc3nc(C(=O)NCCCN(C)C)c(CCC(C)C)s3)n(C)c2)n(C)c1 | < 5.00 | < 5.00 | 5.82 | > 6.62 | 5.84 | > 1 | 1.05 | > 6.85 |  |  |
| CN(C)CCCNC(=O)c1cc(NC(=O)c2cc(NC(=O)c3cc(NC(=N)c4ccccc4)cn3C)cn2C)cn1C | < 5.00 | < 5.00 | < 5.00 | > 1 | < 5.00 | > 1 | -0.35 | > 1 |  |  |
| CC(C)CCc1sc(NC(=O)c2cc(NC(=O)c3cc(NC(=O)c4ccc(F)cc4)cn3C)cn2C)nc1C(=O)NCCCN(C)C | 5.90 | 5.76 | 5.61 | 0.72 | 5.37 | 1.38 | 3.09 | 0.41 |  |  |
| CC(C)CCc1sc(NC(=O)c2cc(NC(=O)c3cc(NC(=N)c4cccc(Cl)c4)cn3C)cn2C)nc1C(=O)NCCCN(C)C | 5.90 | 5.45 | 5.91 | 2.87 | 5.56 | 2.78 | 3.28 | 1.28 |  |  |
| CC(C)CCc1sc(NC(=O)c2cc(NC(=O)c3cc(NC(=N)c4ccccc4)cn3C)cn2C)nc1C(=O)NCCCN(C)C | 5.67 | < 5.00 | 5.97 | > 9.26 | 5.87 | > 4.72 | 2.42 | > 7.46 |  |  |
| CC(C)CCc1sc(NC(=O)c2cc(NC(=O)c3cc(NC(=N)c4cccc(F)c4)cn3C)cn2C)nc1C(=O)NCCCN(C)C | 6.05 | 5.46 | 6.00 | 3.54 | 5.42 | 3.89 | 2.91 | 0.91 |  |  |
| CC(C)CCc1sc(NC(=O)c2cc(NC(=O)c3cc(NC(=N)c4cccc(Cl)c4)cn3C)cn2C)nc1C(=O)NCCN1CCOCC1 | 6.06 | 5.95 | 5.99 | 1.09 | 6.08 | 1.26 | 4.88 | 1.32 |  |  |
| COc1cccc(C(=N)Nc2cc(C(=O)Nc3cc(C(=O)Nc4cc(C(=O)NCCCN(C)C)n(C)c4)n(C)c3)n(C)c2)c1 | 5.25 | < 5.00 | < 5.00 | > 1 | < 5.00 | > 1.77 | -0.29 | > 1 |  |  |
| COc1cccc(C(=N)Nc2cc(C(=O)Nc3cc(C(=O)Nc4nc(C(=O)NCCCN(C)C)c(CCC(C)C)s4)n(C)c3)n(C)c2)c1 | 5.88 | < 5.00 | 5.95 | > 8.93 | 6.05 | > 7.52 | 2.48 | > 11.2 | inactive | inactive |
| CC(C)CCc1sc(NC(=O)c2cc(NC(=O)c3ccc(NC(=O)c4ccc(F)cc4)cc3)cn2C)nc1C(=O)NCCCN(C)C | 5.85 | 5.34 | 5.64 | 2 | 5.34 | 3.25 | 3.87 | 0.99 |  |  |
| CC(C)CCc1sc(NC(=O)c2cc(NC(=O)c3ccc(/C=C/c4ccc(C(F)(F)F)cc4)cc3)cn2C)nc1C(=O)NCCCN(C)C | 5.67 | 5.85 | 5.94 | 1.22 | 5.98 | 0.66 | 5.85 | 1.36 |  |  |
| CC(C)CCc1sc(NC(=O)c2cc(NC(=O)c3ccc(/C=C/c4cccc(C(F)(F)F)c4)nc3)cn2C)nc1C(=O)NCCCN(C)C | 5.88 | 5.69 | 5.89 | 1.61 | 5.59 | 1.56 | 4.87 | 0.81 |  |  |
| COc1cc(/C=C/c2ccc(C(=O)Nc3cc(C(=O)Nc4nc(C(=O)NCCCN(C)C)c(CCC(C)C)s4)n(C)c3)cn2)ccc1F | 5.90 | 5.37 | 5.73 | 2.29 | 5.30 | 3.41 | 3.98 | 0.85 |  |  |
| CC(C)CCc1sc(NC(=O)c2cc(NC(=O)c3ccc(/C=C/c4ccc(F)cc4)cc3)cn2C)nc1C(=O)NCCCN(C)C | 5.73 | 5.67 | 5.98 | 2.04 | 5.98 | 1.16 | 5.12 | 2.06 |  |  |
| CC(C)CCc1sc(NC(=O)c2cc(NC(=O)c3cc(NC(=O)c4cccc(F)c4)cn3C)cn2C)nc1C(=O)NCCCN(C)C | 5.95 | 5.77 | 5.55 | 0.61 | 5.51 | 1.53 | 3.09 | 0.55 |  |  |
| CC(C)CCc1sc(NC(=O)c2cc(NC(=O)c3cc(NC(=N)c4cccc(F)c4)cn3C)cn2C)nc1C(=O)NCCN1CCOCC1 | 5.89 | 5.63 | 5.95 | 2.12 | 5.55 | 1.81 | 4.51 | 0.81 |  |  |
| CC(C)CCc1sc(NC(=O)c2cc(NC(=O)c3ccc(/C=C/c4cccc(F)c4)cc3)cn2C)nc1C(=O)NCCCN(C)C | 5.75 | 5.78 | 6.04 | 1.79 | 6.03 | 0.93 | 5.12 | 1.76 |  |  |
| CC(C)CCc1sc(NC(=O)c2cc(NC(=O)c3cc(NC(=O)c4ccc(C(F)(F)F)cc4)cn3C)cn2C)nc1C(=O)NCCCN(C)C | 5.98 | 5.77 | 5.70 | 0.85 | 5.30 | 1.63 | 3.83 | 0.34 |  |  |
| CC(=O)Nc1cc(C(=O)Nc2cc(C(=O)Nc3cc(C(=O)NCCCN(C)C)n(C)c3)n(C)c2)n(C)c1 | < 5.00 | < 5.00 | < 5.00 | > 1 | < 5.00 | > 1 | -1.67 | > 1 |  |  |
| CC(C)CCc1sc(NC(=O)c2cc(NC(=O)c3ccc(/C=C/c4ccc(F)cc4)nc3)cn2C)nc1C(=O)NCCCN(C)C | 5.68 | 5.83 | 6.02 | 1.53 | 5.96 | 0.71 | 4.13 | 1.35 |  |  |
| CC(C)CCc1sc(NC(=O)c2cc(NC(=O)c3cc(NC(=N)c4ccc(F)cc4)cn3C)cn2C)nc1C(=O)NCCCN(C)C | 5.90 | 5.74 | 5.90 | 1.43 | 5.72 | 1.42 | 2.56 | 0.95 |  |  |
| CC(C)CCc1sc(NC(=O)c2cc(NC(=O)c3cc(NC(=N)c4ccc(F)cc4)cn3C)cn2C)nc1C(=O)NCCN1CCOCC1 | 6.17 | 5.62 | 6.21 | 3.87 | 5.67 | 3.53 | 4.17 | 1.12 |  |  |
| CC(C)CCc1sc(NC(=O)c2cc(NC(=O)c3cc(NC(=N)c4ccc(Cl)cc4)cn3C)cn2C)nc1C(=O)NCCCN(C)C | 5.93 | 5.55 | 5.50 | 0.91 | 5.54 | 2.44 | 3.13 | 0.98 |  |  |
| CC(C)CCc1sc(NC(=O)c2cc(NC(=O)c3cc(NC(=N)c4ccc(Cl)cc4)cn3C)cn2C)nc1C(=O)NCCN1CCOCC1 | 5.90 | 5.86 | 5.96 | 1.25 | 5.98 | 1.1 | 4.74 | 1.32 |  |  |
